Laboratory results published in ChEMBL document CHEMBL1122384, “Synthesis and evaluation of 24-(isopropyl[75Se]seleno)chol-5-en-3 beta-ol” (J Med Chem, 1983).

Tests used:
Rattus norvegicus [1] = assay: Tested for distribution of radioactivity in female rat tissue at 1 hr after intravenous administration in adrenal; type: ADME, organism-based; settings: in vivo
Method in brief: (§1)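 Female Fischer 344 rats (160–180 g), food and water ad libitum, received 5–10 μCi i.v. via lateral tail vein (1 mL Tween 80–EtOH–saline) under light Et₂O anesthesia. At each time they were anesthetized and decapitated, and organs were rinsed in saline, blotted, weighed and gamma counted. Values are % dose/g, mean and range of 3 rats.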

Rattus norvegicus [2] = assay: Tested for distribution of radioactivity in female rat tissue at 6 hr after intravenous administration in liver; type: ADME, organism-based; settings: in vivo; method in brief: as §1
Rattus norvegicus [3] = assay: Tested for distribution of radioactivity in female rat tissue at 1 hr after intravenous administration in blood; type: ADME, organism-based; settings: in vivo; method in brief: as §1
Rattus norvegicus [4] = assay: Tested for distribution of radioactivity in female rat tissue at 3 day after intravenous administration in adrenal; type: ADME, organism-based; settings: in vivo, 72 h; method in brief: as §1
Homo sapiens [5] = species: Homo sapiens; assay: Adsorbed radiation dose value was calculated to human pancreas; type: functional
Method in brief: (§2)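 Human absorbed radiation dose estimated by the standard MIRD method from rat tissue distribution (% dose/g, 1 h–21 days) and excretion data. Excretion came from three individually caged female rats, with urine and feces collected daily over 21 days.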

Rattus norvegicus [6] = assay: Tested for distribution of radioactivity in female rat tissue at 21 day after intravenous administration in blood; type: ADME, organism-based; settings: in vivo, 504 h; method in brief: as §1
[7] = Adrenal/Tissue ratio calculated from percent dose per gram of tissue determined after 1 day intravenous administration from spleen; type: functional
Method in brief: (§3)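 Female Fischer 344 rats (160–180 g), fed ad libitum. Steroid dissolved in EtOH, formulated in Tween 80–EtOH–saline, 5–10 μCi in 1 mL given into a lateral tail vein under light Et₂O anesthesia. Organs removed 1 day post-injection, rinsed, blotted, weighed and gamma counted, 3 rats per time point. Ratios taken from adrenal vs tissue % dose/g.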

Rattus norvegicus [8] = assay: Tested for distribution of radioactivity in female rat tissue at 1 hr after intravenous administration in ovaries; type: ADME, organism-based; settings: in vivo; method in brief: as §1
Rattus norvegicus [9] = assay: Tested for distribution of radioactivity in female rat tissue at 24 hr r after intravenous administration in liver; type: ADME, organism-based; settings: in vivo; method in brief: as §1
[10] = Adrenal/Tissue ratio calculated from percent dose per gram of tissue determined after 1 day intravenous administration from lung; type: functional; method in brief: as §3
Homo sapiens [11] = species: Homo sapiens; assay: Adsorbed radiation dose value was calculated to human lungs; type: functional; method in brief: as §2
Rattus norvegicus [12] = assay: Tested for distribution of radioactivity in female rat tissue at 6 hr after intravenous administration in kidney; type: ADME, organism-based; settings: in vivo; method in brief: as §1
Homo sapiens [13] = species: Homo sapiens; assay: Adsorbed radiation dose value was calculated to human ovaries; type: functional, Female gonad; method in brief: as §2
Rattus norvegicus [14] = assay: Tested for distribution of radioactivity in female rat tissue at 24 hr r after intravenous administration in kidney; type: ADME, organism-based; settings: in vivo; method in brief: as §1
Rattus norvegicus [15] = assay: Tested for distribution of radioactivity in female rat tissue at 24 hr r after intravenous administration in ovaries; type: ADME, organism-based; settings: in vivo; method in brief: as §1
Rattus norvegicus [16] = assay: Tested for distribution of radioactivity in female rat tissue at 3 day after intravenous administration in liver; type: ADME, organism-based; settings: in vivo, 72 h; method in brief: as §1
Rattus norvegicus [17] = assay: Tested for distribution of radioactivity in female rat tissue at 1 hr after intravenous administration in liver; type: ADME, organism-based; settings: in vivo; method in brief: as §1
Homo sapiens [18] = species: Homo sapiens; assay: Adsorbed radiation dose value was calculated to human liver; type: functional; method in brief: as §2
Rattus norvegicus [19] = assay: Tested for distribution of radioactivity in female rat tissue at 18 hr after intravenous administration in liver; type: ADME, organism-based; settings: in vivo; method in brief: as §1
Rattus norvegicus [20] = assay: Tested for distribution of radioactivity in female rat tissue at 6 hr after intravenous administration in ovaries; type: ADME, organism-based; settings: in vivo
Method in brief: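 Female Fischer 344 rats (160–180 g), food and water ad libitum. Se-75-labeled steroid dissolved in EtOH, formulated in Tween 80–EtOH–saline; 5–10 μCi in 1 mL injected into a lateral tail vein under light Et₂O anesthesia. At each time point, 3 rats killed by decapitation under Et₂O. Organs rinsed with saline, blotted, weighed and gamma counted. Values are % dose/g, mean and range.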

Rattus norvegicus [21] = assay: Tested for distribution of radioactivity in female rat tissue at 14d ay after intravenous administration in blood; type: ADME, organism-based; settings: in vivo; method in brief: as §1
Rattus norvegicus [22] = assay: Tested for distribution of radioactivity in female rat tissue at 18 hr after intravenous administration in blood; type: ADME, organism-based; settings: in vivo; method in brief: as §1
Homo sapiens [23] = species: Homo sapiens; assay: Adsorbed radiation dose value was calculated to human total body; type: functional; method in brief: as §2
Rattus norvegicus [24] = assay: Tested for distribution of radioactivity in female rat tissue at 24 hr r after intravenous administration in blood; type: ADME, organism-based; settings: in vivo; method in brief: as §1
Rattus norvegicus [25] = assay: Tested for distribution of radioactivity in female rat tissue at 14d ay after intravenous administration in liver; type: ADME, organism-based; settings: in vivo; method in brief: as §1
Rattus norvegicus [26] = assay: Tested for distribution of radioactivity in female rat tissue at 18 hr after intravenous administration in adrenal; type: ADME, organism-based; settings: in vivo; method in brief: as §1
Rattus norvegicus [27] = assay: Tested for distribution of radioactivity in female rat tissue at 21 day after intravenous administration in adrenal; type: ADME, organism-based; settings: in vivo, 504 h; method in brief: as §1
Rattus norvegicus [28] = assay: Tested for distribution of radioactivity in female rat tissue at 21 day after intravenous administration in kidney; type: ADME, organism-based; settings: in vivo, 504 h; method in brief: as §1

For `CC(C)[Se]CCC[C@H](C)[C@H]1CC[C@H]2[C@@H]3CC=C4C[C@@H](O)CC[C@]4(C)[C@H]3CC[C@]12C`, the Dose/g (Rattus norvegicus [1]) was 15.65%, the Dose/g (Rattus norvegicus [2]) was 4.93% and the Dose/g (Rattus norvegicus [3]) was 3.97%. The Dose/g (Rattus norvegicus [4]) was 32.32%, the Dose (Homo sapiens [5]) was 3.4 rd mCi-1 and the Dose/g (Rattus norvegicus [6]) was 0.11%. It also gave a Ratio [7] of 19.2, a Dose/g (Rattus norvegicus [8]) of 2.24% and a Dose/g (Rattus norvegicus [9]) of 1.76%. The Ratio [10] was 10.9, the Dose (Homo sapiens [11]) was 3.2 rd mCi-1 and the Dose/g (Rattus norvegicus [12]) was 1.69%. For the same compound, the Dose (Homo sapiens [13]) was 5.9 rd mCi-1, the Dose/g (Rattus norvegicus [14]) was 1.59% and the Dose/g (Rattus norvegicus [15]) was 5.29%. For the same compound, the Dose/g (Rattus norvegicus [16]) was 0.99%, the Dose/g (Rattus norvegicus [17]) was 6.73% and the Dose (Homo sapiens [18]) was 3.7 rd mCi-1. For the same compound, the Dose/g (Rattus norvegicus [19]) was 2.78%, the Dose/g (Rattus norvegicus [20]) was 4.95% and the Dose/g (Rattus norvegicus [21]) was 0.16%. It also gave a Dose/g (Rattus norvegicus [22]) of 1%, a Dose (Homo sapiens [23]) of 1.8 rd mCi-1 and a Dose/g (Rattus norvegicus [24]) of 0.71%. It also gave a Dose/g (Rattus norvegicus [25]) of 0.5%, a Dose/g (Rattus norvegicus [26]) of 42.97% and a Dose/g (Rattus norvegicus [27]) of 15.22%. For the same compound, the Dose/g (Rattus norvegicus [28]) was 0.64%.
